According to paper PMC3449281 (Chemistry & biology, 2012):
Entries after “also recorded” stand apart in the source; their conditions may differ.

How the values were obtained:
[1] = biological target: purified firefly luciferase (FLuc) (Photinus pyralis, UniProt P08659); assay: Mode of inhibition; type: biochemical; settings: IC50 shift with 1 mM D-LH2, 1 mM ATP or high CoASH
Procedure, shortened: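 Purified P. pyralis FLuc was run in the standard luciferase assay (10 μM ATP and D-LH2, the KM levels). Test compounds were given as 12-point titrations, 57.5 μM to 0.3 nM final. One substrate was kept at KM and the other saturating (1 mM ATP or 1 mM D-luciferin), or 500 μM CoASH was added. Fold shift = IC50 at high substrate / IC50 at KM. There were three separate tests, each in duplicate.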

miR-21 FLuc assay = assay: miR-21 FLuc cell-based reporter gene assay; settings: 48-hour incubation with compound
Procedure, shortened: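 The cell-based reporter expresses wild-type FLuc and was optimized to detect increases in FLuc signal. Cells were exposed to test compound for 48 h. Unlike the read-through assay, there was no wash step before the detection reagent was added. Concentration–response curves were recorded.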

purified RLuc = biological target: T1, purified RLuc (Renilla reniformis, UniProt P27652); settings: highest concentration tested = 57.5 μM
T1 sequence (P27652 1-311): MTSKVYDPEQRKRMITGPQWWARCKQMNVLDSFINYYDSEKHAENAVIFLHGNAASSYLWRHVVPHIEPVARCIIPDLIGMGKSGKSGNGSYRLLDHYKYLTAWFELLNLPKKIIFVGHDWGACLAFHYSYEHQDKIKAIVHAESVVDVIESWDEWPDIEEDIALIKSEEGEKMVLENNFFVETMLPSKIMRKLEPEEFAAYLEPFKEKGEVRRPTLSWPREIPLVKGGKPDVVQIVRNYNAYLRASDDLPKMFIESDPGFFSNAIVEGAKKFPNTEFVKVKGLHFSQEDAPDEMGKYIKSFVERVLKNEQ

purified firefly luciferase (FLuc), sequence (P08659 whole entry): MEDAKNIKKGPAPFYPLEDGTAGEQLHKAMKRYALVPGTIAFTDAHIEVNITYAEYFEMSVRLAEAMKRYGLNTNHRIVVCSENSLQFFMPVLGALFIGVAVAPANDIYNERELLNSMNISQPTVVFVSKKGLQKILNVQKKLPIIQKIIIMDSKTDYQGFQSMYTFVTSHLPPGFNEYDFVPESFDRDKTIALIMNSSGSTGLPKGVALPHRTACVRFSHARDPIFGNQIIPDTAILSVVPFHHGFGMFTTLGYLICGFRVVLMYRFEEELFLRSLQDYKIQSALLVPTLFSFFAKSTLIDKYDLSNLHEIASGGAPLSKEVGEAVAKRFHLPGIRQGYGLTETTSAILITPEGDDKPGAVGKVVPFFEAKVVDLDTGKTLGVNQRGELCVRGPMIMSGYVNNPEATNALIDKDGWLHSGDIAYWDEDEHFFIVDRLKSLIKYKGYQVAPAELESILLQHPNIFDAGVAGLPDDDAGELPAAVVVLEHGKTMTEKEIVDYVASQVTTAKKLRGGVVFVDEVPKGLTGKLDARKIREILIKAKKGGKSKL

**Q.** With COc1ccc(-c2nc3ccccc3s2)cc1O [CID: 976322] as the compound, how does the “Mode of inhibition (substrate competition)” value (from here on “Mode of inhibition”) [1] read?
**A.** ATP was found to enhance inhibitor binding

**Q.** CC(C)(C)C(=O)Nc1ccc(-c2nc3ccccc3s2)cc1 [CID: 16015828] was tested. Which “Effect on FLuc signal in cell-based miR-21 assay” value (miR-21 FLuc assay) did it give?
**A.** strong activation

**Q.** How did the “Activity in RLuc assay” value (purified RLuc) turn out when O=C(Nc1ccccc1C(=O)O)c1cc(S(=O)(=O)Nc2cccc(F)c2)ccc1Cl [compound 1105141] was run?
**A.** RLuc-active

**Q.** How did the “Mode of inhibition” value [1] turn out when Cn1c(NN=Cc2cc3ccccc3nc2Cl)nc2ccccc21 [CID:4216593] was run?
**A.** competitive with both D-LH2 and ATP; also recorded: significantly reduced by either ATP or D-LH2

**Q.** Which “Mode of inhibition” value [1] does the source give for CC(=NNC(=O)c1ccccc1NC(=O)c1ccc(Cl)cc1)c1ccncc1 [CID: 16193026] here?
**A.** only ATP

**Q.** With O=C(Nc1ccccc1C(=O)O)c1cccc(S(=O)(=O)Nc2ccc(Br)cc2)c1 [compound 1087370] as the compound, how does the “Activity in RLuc assay” value (purified RLuc) read?
**A.** RLuc-active
